# Reference: ChEMBL document CHEMBL4837208, “1,2,4-Triazolo[1,5-a]pyrimidines: Efficient one-step synthesis and functionalization as influenza polymerase PA-PB1 interaction disruptors” (Eur J Med Chem, 2021)
# How the values were obtained:
# [1] = Cytotoxicity against MDCK cells assessed as reduction in cell viability incubated for 48 hrs by MTT assay; type: cell-based, Canis lupus familiaris; settings: dog
# Summary of the method: (§1)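 MDCK cells (2 × 10⁴/well) grown 24 h, then given serial compound dilutions or DMSO in DMEM with 10% FBS for 48 h at 37 °C. MTT (5 mg/mL in PBS) added for 4 h. Lysed overnight with 10% SDS/0.01 N HCl, then OD read at 620 nm. CC50 is the concentration reducing viability by 50%. At least three independent experiments in duplicate.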
# [2] = biological target: PA/PB1 (Influenza A virus (A/Puerto Rico/8/1934(H1N1)), UniProt P03431+P03433); test: Inhibition of Influenza A virus 6 His-tagged PA (239 to 716 residues) expressed in Escherichia coli BL21 pLysS/GST-tagged PB1 (1 to 25 residues) expressed in Escherichia coli protein-protein interaction using 3.3',5,5' tetramethyl benzidine as substrate by ELISA
# Summary of the method: (§2)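 Wells coated with 400 ng 6His-PA(239–716), E. coli BL21(DE3)pLysS-expressed, for 3 h at 37 °C, then blocked with 2% BSA/PBS for 1 h. Then 200 ng GST-PB1(1–25), or GST alone as control, added with compound at various concentrations, overnight at room temperature. Bound PB1 detected with HRP-anti-GST antibody (1:4000 in PBS/2% FBS). IC50 is the concentration halving PA–PB1 binding. At least three independent experiments in duplicate.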
# [3] = tested on: Influenza A virus; test: Antiviral activity against Influenza A virus A/PR/8/34(H1N1) infected in MDCK cells assessed as inhibition of plaque formation for 48 hrs by plaque reduction assay; type: functional, organism-based; settings: A/Puerto Rico/8/1934(H1N1)
# Summary of the method: (§3)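 MDCK monolayers (5 × 10⁵ cells/well, seeded 24 h earlier) washed with serum-free DMEM. Infected with A/PR/8/34 at 40 PFU/well for 1 h at 37 °C, in DMEM with TPCK-trypsin and 0.14% BSA, with compound or DMSO present. Overlay of the same medium plus 1.2% Avicel and compound. At 48 h, fixed with 4% formaldehyde and stained with 0.1% toluidine blue. Plaques counted against DMSO control set at 100%. At least three independent experiments in duplicate.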
# [4] = Cytotoxicity against MDCK cells assessed as reduction in cell viability by MTT assay; type: cell-based, Canis lupus familiaris; settings: dog; summary of the method: as §1
# [5] = tested on: Influenza A virus; test: Antiviral activity against Influenza A virus A/PR/8/34(H1N1) infected in MDCK cells assessed as inhibition of viral replication by plaque reduction assay; type: functional, organism-based; settings: A/Puerto Rico/8/1934(H1N1); summary of the method: as §3
# [6] = biological target: PA/PB1 (Influenza A virus (A/Puerto Rico/8/1934(H1N1)), UniProt P03431+P03433); test: Inhibition of Influenza A virus PA-PB1 protein-protein interaction by ELISA; type: protein assay; summary of the method: as §2
# [7] = tested on: SARS-CoV-2; test: microbe, parasite or virus in culture; type: functional, organism-based, Vero E6; settings: Severe acute respiratory syndrome coronavirus 2, Vero C1008
# [8] = biological target: RNA-directed RNA polymerase (Influenza A virus (strain A/Puerto Rico/8/1934 H1N1), UniProt P03428+P03431+P03433); test: Inhibition of RdRP activity in Influenza A virus A/PR/8/34(H1N1) infected in HEK293T cells incubated for 24 hrs by minireplicon based dual luciferase assay; type: cell-based, Influenza A virus (A/Puerto Rico/8/1934(H1N1))
# Summary of the method: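 HEK293T cells (2 × 10⁵/well) plated overnight. Calcium-phosphate transfected with PB1, PB2, PA and NP plasmids (100 ng each), pPolI-Flu-ffLuc reporter (50 ng) and pRL-SV40 (50 ng), with compound or DMSO. Medium replaced at 5 h with compound-containing DMEM. Dual luciferase read at 24 h post-transfection. Firefly normalised to Renilla, with DMSO set at 100% polymerase activity.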
# [9] = Cytotoxicity against African green monkey Vero E6 cells assessed as reduction in cell viability incubated for 1 to 2 hrs by MTS assay; type: cell-based, Vero C1008; settings: chlorocebus sabaeus, time 1-2 hrs
# Summary of the method: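 Vero E6 cell viability measured by the colorimetric formazan-based MTS assay. Means of duplicate experiments.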
compound,measurement,setting,value
O=C(Nc1nc2nc(-c3ccccc3)cc(O)n2n1)c1ccccc1,CC50 at 48 h,[1],> 250 µM
same,IC50,[2],21 µM
same,EC50,[3],> 100 µM
O=C(Nc1nc2nccc(-c3ccccc3)n2n1)c1ccccc1,CC50 at 48 h,[1],> 250 µM
same,IC50,[2],> 200 µM
same,EC50,[3],> 100 µM
COc1ccc(C(=O)Nc2nc3n(n2)C(c2ccccc2)C=C(C)N3)cc1 (configuration not stated),CC50,[4],240 µM
same,EC50,[5],> 100 µM
same,IC50,[6],171 µM
COc1ccc(C(=O)Nc2nc3nc(-c4ccccc4)cc(C)n3n2)cc1,CC50 at 48 h,[1],> 250 µM
same,EC50,[3],> 100 µM
same,EC50,[7],> 100 µM
CCCOc1ccc(C(=O)Nc2nc3nc(-c4ccccc4)cc(C)n3n2)cc1,CC50 at 48 h,[1],247 µM
same,EC50,[3],> 100 µM
same,EC50,[7],65.3 µM
O=C(Nc1nc2nc(-c3ccccc3)ccn2n1)c1ccccc1,CC50 at 48 h,[1],> 250 µM
same,IC50,[2],165 µM
same,EC50,[3],> 100 µM
Cc1cc(-c2ccccc2)nc2nc(NC(=O)c3ccccc3F)nn12,CC50 at 48 h,[1],> 250 µM
same,EC50,[3],> 100 µM
same,EC50,[7],30.6 µM
Cc1cc(-c2ccccc2)nc2nc(C(=O)Nc3ccccc3C(=O)O)nn12,CC50 at 48 h,[1],> 250 µM
same,IC50,[2],32 µM
same,EC50,[3],> 100 µM
COC(=O)c1ccccc1NC(=O)c1nc2nc(C)cc(-c3ccccc3)n2n1,CC50 at 48 h,[1],> 250 µM
same,IC50,[2],26.5 µM
same,EC50,[3],> 80 µM
Cc1cc(-c2ccccc2)nc2nc(NC(=O)c3ccc(N)cc3)nn12,CC50 at 48 h,[1],> 250 µM
same,EC50,[3],> 100 µM
same,EC50,[7],44 µM
NC(=O)c1ccccc1NC(=O)c1nc2ncc(-c3ccccc3)cn2n1,CC50 at 48 h,[1],> 250 µM
same,IC50,[2],> 200 µM
same,EC50,[3],> 100 µM
Cc1cc(-c2ccccc2)nc2nc(NC(=O)c3ccc([N+](=O)[O-])cc3)nn12,CC50 at 48 h,[1],> 250 µM
same,EC50,[3],> 100 µM
same,EC50,[7],> 100 µM
Cc1cc(-c2ccccc2)n2nc(C(=O)Nc3ccccc3C(=O)O)nc2n1,CC50 at 48 h,[1],> 250 µM
same,IC50,[2],116 µM
same,EC50,[3],> 100 µM
Cc1cc(-c2ccccc2)nc2nc(NC(=O)c3ccc(O)c(O)c3)nn12,CC50 at 48 h,[1],112 µM
same,EC50,[3],> 100 µM
same,EC50,[7],> 100 µM
NC(=O)c1c(NC(=O)c2nc3nccc(-c4ccccc4)n3n2)sc2c1CCCCC2,CC50 at 48 h,[1],> 200 µM
same,IC50,[2],22 µM
same,EC50,[3],> 60 µM
NC(=O)c1c(NC(=O)c2nc3ncc(-c4ccccc4)cn3n2)sc2c1CCCCC2,CC50 at 48 h,[1],100 µM
same,IC50,[2],35 µM
same,EC50,[3],> 80 µM
O=C(Nc1nc2ncc(-c3ccccc3)cn2n1)c1ccccc1,CC50 at 48 h,[1],> 250 µM
same,IC50,[2],> 200 µM
same,EC50,[3],> 100 µM
NC(=O)c1ccccc1NC(=O)c1nc2nccc(-c3ccccc3)n2n1,CC50 at 48 h,[1],> 250 µM
same,IC50,[2],21 µM
same,EC50,[3],> 100 µM
Cc1cc(-c2ccccc2)n2nc(-c3nc4ccccc4c(=O)o3)nc2n1,CC50 at 48 h,[1],> 250 µM
same,IC50,[2],19.5 µM
same,EC50,[3],16 µM
same,EC50,[8],21 µM
Cc1cc(-c2ccccc2)nc2nc(-c3nc4ccccc4c(=O)o3)nn12,CC50 at 48 h,[1],> 200 µM
same,IC50,[2],123 µM
same,EC50,[3],> 100 µM
COC(=O)c1ccccc1NC(=O)c1nc2nc(-c3ccccc3)cc(C)n2n1,CC50 at 48 h,[1],> 250 µM
same,IC50,[2],22.3 µM
same,EC50,[3],> 100 µM
Cc1cc(-c2ccccc2)nc2nc(C(=O)Nc3ccccc3F)nn12,CC50,[9],> 100 µM
same,CC50 at 48 h,[1],> 250 µM
same,EC50,[3],83.8 µM
same,EC50,[7],34.5 µM
N#C[C@@]1(c2ccc3c(N)ncnn23)O[C@H](CO)[C@@H](O)[C@H]1O [GS-441524],EC50,[7],0.89 µM
NC(=O)c1ncn([C@@H]2O[C@H](CO)[C@@H](O)[C@H]2O)n1 [RIBAVIRIN],CC50 at 48 h,[1],> 250 µM
same,EC50,[3],10 µM
same,EC50,[8],16 µM
